Screening data from PubChem.
A selection: hits, their analogues and other compounds. The true share with any hit is near 1.5%.
APJ ag = agonists of human APJ apelin receptor | P35414 | CHO-K1 APJ PathHunter beta-arrestin, luminescence; 0% DMSO wells, 100% apelin | activation, % at 20 µM | hit rate 0.11% among 330,000;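 active = activation more than six SD over the plate average, tested at 20 µM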
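Assay system – PathHunter CHO-K1 APJ (AGTRL-1) beta-arrestin reporter cells · Compound – one dose, 20 µM compound, 1% DMSO · Timing – compound 90 min 25 °C, reagent 1 h · Measured by – luminescence from split beta-galactosidase complementation, Galacton Star/Emerald II substrate · Measure – beta-arrestin recruitment to APJ as agonist activity, luminescent signal · Benchmarks – DMSO vs Apelin-13 10 nM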
CXCR6 block = inhibitors of human CXCR6 receptor; hit rate 0.36% among 360,000; inhibition, % at 20 µM; CHO-K1 PathHunter CXCR6 beta-arrestin, luminescence; in the data active = inhibition above about 34%, passing the limit was not always enough;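 note: antagonist mode with CXCL16 agonist at 10 nM final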
APJ antag = blocks the human apelin receptor APJ | P35414 | CHO-K1 APJ beta-arrestin complementation, luminescence | inhibition, % at 20 µM | hit rate 0.32% among 330,000 | AID 2521;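 active = inhibition above about 40% at 20 µM, limit read from the data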;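 note: cells challenged with 10 nM apelin-13 agonist together with compound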
CCR6 antagonist = blocks CCL20-driven beta-arrestin recruitment at human CCR6. hit rate 0.49% among 340,000. AID 493098. inhibition, % at 20 µM. CHO-K1 CCR6 PathHunter beta-arrestin, luminescence, CCL20-stimulated;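 active = compounds whose inhibition of the agonist-driven luminescence signal at 20 µM reaches about 50%, limit read from the data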;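 note: cells stimulated with CCL20 at 14 nM final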
Target sequence (P51684 whole entry, looked up): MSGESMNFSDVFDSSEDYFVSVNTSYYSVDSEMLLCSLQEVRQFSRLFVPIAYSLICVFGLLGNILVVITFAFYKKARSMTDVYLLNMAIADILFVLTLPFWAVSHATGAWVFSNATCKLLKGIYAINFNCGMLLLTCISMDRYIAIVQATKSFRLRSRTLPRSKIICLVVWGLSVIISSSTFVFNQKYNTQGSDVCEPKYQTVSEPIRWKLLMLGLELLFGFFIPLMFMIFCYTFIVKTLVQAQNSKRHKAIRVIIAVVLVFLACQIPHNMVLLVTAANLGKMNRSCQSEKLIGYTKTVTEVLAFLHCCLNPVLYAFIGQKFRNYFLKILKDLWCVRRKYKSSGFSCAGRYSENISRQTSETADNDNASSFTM
EBI2 block = EBI2 (human) antagonism; P32249; EBI2 beta-arrestin recruitment, luminescence, 7a,25-OHC stimulated; inhibition, % at 5 µM; hit rate 0.81% among 360,000; in the data active = inhibition above about 38%;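 note: enzyme fragment complementation signal reports receptor beta-arrestin coupling in cells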
EBI2 conf = EBI2 (human) antagonism, single concentration confirmation. hit rate 29% among 2,400. EBI2 beta-arrestin luminescence, 7a,25-OHC antagonism. inhibition, % at 5 µM. shares compounds with EBI2 block;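 active = inhibition of at least 50%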
EBI2 ag = counter-screen for EBI2 antagonists: EBI2 agonist activity; AID 652000; shares compounds with EBI2 block; EBI2-expressing cells, agonist mode, luminescence, 60 min; 0% vehicle, 100% 7α,25-dihydroxycholesterol control; activation, % at 5 µM; 2,400 tested, under 10 active;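 active = activation of at least 50%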
bGal counter = inhibits E. coli beta-galactosidase, counter-screen for EBI2 antagonists; shares compounds with EBI2 block; purified beta-galactosidase, luminescent Galacton Star, 15 min; inhibition, % at 5 µM; hit rate 1% among 2,400; AID 652176;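 active = replicate-average signal at least 3 plate SD below neutral wells, shown as high inhibition, flagging enzyme-inhibiting false positives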;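 note: higher means stronger loss of beta-gal luminescence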
Large screens that a line does not name were inactive (follow-up assays come after a bar, where shown).

O=C(COc1ccc(Cl)cc1)N1CCN(C(=O)c2cccc(F)c2)CC1	EBI2 block 86.2 | EBI2 conf 68.3 | EBI2 ag inactive | bGal counter inactive
Cc1ccc2cccc(N=Cc3c(C)[nH]n(-c4ccccc4)c3=O)c2n1	CXCR6 block 69, CCR6 antagonist 89, EBI2 block 78 (no result: APJ ag, APJ antag) | EBI2 conf 67 | EBI2 ag inactive | bGal counter inactive
Cc1ccc(CNC(=O)C2CCC(CNS(=O)(=O)c3cccc4cccnc34)CC2)cc1 (stereo unspecified)	EBI2 block 50 | EBI2 conf inactive | EBI2 ag inactive | bGal counter inactive
CC1CN=C(N(C(=O)Nc2ccccc2)C(C)c2ccccc2)S1 (stereo unspecified)	none
O=C(Nc1ccc(-c2csc(Nc3cccc(C(F)(F)F)c3)n2)cc1)c1ccccc1	none
COc1ccc(S(=O)(=O)NC(C)C(=O)Nc2ccc3c(c2)OCO3)cc1OC (stereo unspecified)	none
CSc1ccc(CN(C)C(=O)c2cc(=O)c3ccccc3o2)cc1	EBI2 block 78 | EBI2 conf 60 | EBI2 ag inactive | bGal counter inactive
CC(OC(=O)CCC(=O)c1ccc(Cl)s1)C(=O)NC1(C#N)CCCCC1 (stereo unspecified)	none
CC1(C)Cc2c(cnn2-c2cccc(F)c2)C(NC(=O)c2ccc[n+]([O-])c2)C1 (stereo unspecified)	none
Cc1ccc(CNC(=O)c2ccc(N3CCCC3=O)cc2)cc1	EBI2 block 63 | EBI2 conf inactive | EBI2 ag inactive | bGal counter inactive
COc1ccc(C2=NOC(Cn3nc(C(=O)NCc4ccc(C)cc4)cc3-c3ccccc3)C2)cc1 (stereo unspecified)	EBI2 block 44 | EBI2 conf inactive | EBI2 ag inactive | bGal counter inactive
Cc1ccc(CNC(=O)C2CCN(S(=O)(=O)c3c(C)noc3C)CC2)cc1	EBI2 block 47 | EBI2 conf inactive | EBI2 ag inactive | bGal counter inactive
O=C(Nc1cccc(-c2csc(Nc3cccc(C(F)(F)F)c3)n2)c1)c1ccccc1	EBI2 block 46 | EBI2 conf inactive | EBI2 ag inactive | bGal counter inactive
NNC(=S)Nc1ccc(S(=O)(=O)N2CCCCC2)cc1	EBI2 block 43.6 | EBI2 conf inactive | EBI2 ag inactive | bGal counter inactive
CC(OC(=O)c1ccc(Cl)nc1)C(=O)Nc1ccc2c(c1)OCO2 (stereo unspecified)	none
CCCCC1CCC(C(=O)N(C)CC(=O)Nc2cccc(F)c2)CC1 (stereo unspecified)	none
OC(c1ccc(Cl)c(Cl)c1)c1ncc(-c2ccccc2C(F)(F)F)[nH]1 (stereo unspecified)	none (no result: APJ ag, APJ antag, CCR6 antagonist)
COc1ccc(CCNC(=O)c2cccc(C(=O)NCCc3ccc(OC)cc3)n2)cc1	EBI2 block 50 | EBI2 conf inactive | EBI2 ag inactive | bGal counter inactive
Cc1ccc(C)c(Oc2cc(NC(=O)CCCn3nc(C)c([N+](=O)[O-])c3C)cc([N+](=O)[O-])c2)c1	EBI2 block 44.3 | EBI2 conf inactive | EBI2 ag inactive | bGal counter inactive
O=C(COc1ccccc1)N1CCN(C(=O)c2cccc(F)c2)CC1	none
COc1ccc(C(=O)COc2ccc(F)cc2)c(O)c1C	none
Cc1sc2ncnc(N/N=C/c3cccc(O)c3)c2c1C	none
Cc1ccc2c(c1)-c1c(cnn1CC(=O)N(Cc1ccco1)C1CCCCC1)CO2	EBI2 block 46.8 | EBI2 conf inactive | EBI2 ag inactive | bGal counter inactive
CC[n+]1c(/C=C/c2ccc(OC)c(OC)c2)ccc2ccccc21	none
O=C(/C=C/c1ccc(Cl)cc1)N1CCN(c2ccccn2)CC1	EBI2 block 93.1 | EBI2 conf 80.5 | EBI2 ag inactive | bGal counter inactive
FC(F)C(F)(F)Oc1cccc(Nc2nccn3c(-c4cccc5cccnc45)cnc23)c1	EBI2 block 47.4 (no result: APJ ag, APJ antag, CCR6 antagonist) | EBI2 conf inactive | EBI2 ag inactive | bGal counter inactive
CCOc1cc(N2CCOCC2)c(OCC)cc1NC(=O)COC(=O)c1ccccc1OC(F)F	none
O=C(NCc1ccc(Cl)cc1)c1ccc(N2CCCC2=O)cc1	EBI2 block 55 | EBI2 conf inactive | EBI2 ag inactive | bGal counter inactive
O=C1N=c2ccccc2=C1c1sc(NS(=O)(=O)c2ccccc2)nc1O	none
CC(C)(C)c1nnc(NC(=O)c2cc(-c3ccccc3)nc3ccccc23)s1	none
O=[N+]([O-])c1ccc2c(c1Nc1ccccc1Cl)=NC1(CCCCC1)N=2	EBI2 block 63.4 | EBI2 conf inactive | EBI2 ag inactive | bGal counter inactive
C[C@@H](NC(=O)[C@@H]1Cc2ccccc2CN1)C(=O)Nc1ccc2c(c1)OCO2	none
CCc1ccc(NC(=O)CCn2nc(C)c(S(=O)(=O)N3CCCCC3)c2C)cc1	none
O=C(c1ccc(-c2ccccc2)cc1)c1ccc([N+](=O)[O-])cc1	none (no result: CXCR6 block, CCR6 antagonist, EBI2 block)
CSc1ccc(CN(C)C(=O)c2cc3ccccc3o2)cc1	EBI2 block 50 | EBI2 conf inactive | EBI2 ag inactive | bGal counter inactive
CN1CCN(C(=O)c2cccc3c(-c4ccc(F)c(F)c4)coc23)CC1	none (no result: APJ ag, APJ antag, CCR6 antagonist)
CCOC(=O)C1(CCOc2ccccc2)CCN(C(=O)c2ccc(-n3cccn3)cc2)CC1	EBI2 block 88.3 | EBI2 conf 68.3 | EBI2 ag inactive | bGal counter inactive
COc1ccc(C(=O)N2CCN(c3ccc([N+](=O)[O-])c(-n4nc(C)cc4C)c3)CC2)cc1	EBI2 block 59 | EBI2 conf inactive | EBI2 ag inactive | bGal counter inactive
C=CCOc1ccc(C2C(C(=O)c3ccco3)=C(O)C(=O)N2CCCN(CC)CC)cc1 (stereo unspecified)	none
O=C(COc1ccc(Cl)cc1)N(Cc1ccc(F)cc1)C1CCS(=O)(=O)C1 (stereo unspecified)	none
Cc1ccc2c(c1)-c1c(cnn1CC(=O)NC(C)CCc1ccco1)CO2 (stereo unspecified)	none
Cc1ccc(CNC(=O)C2CCN(S(=O)(=O)c3cccc4nonc34)CC2)cc1	EBI2 block 49 | EBI2 conf inactive | EBI2 ag inactive | bGal counter inactive
O=C(COc1ccc(Br)cc1)N/N=C1/SCC(=O)N1Cc1ccccc1	EBI2 block 48.8 | EBI2 conf inactive | EBI2 ag inactive | bGal counter inactive
CN(C)S(=O)(=O)c1ccc(C(=O)Nc2ccc(Cl)cc2)cc1	EBI2 block 53 | EBI2 conf 50 | EBI2 ag inactive | bGal counter inactive
